pIC50: −log10 of the molar value. The source made the active and inactive calls. The rule behind the calls is not given here.
Tests used:
HeLa [1] = assay: Induction of apoptosis in human HeLa cells assessed as reduction in Mcl-1 expression at 25 uM after 24 hrs by Western blot analysis; type: functional, cell-based
Outline: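 HeLa cells treated 24 or 48 h at 25 µM, then lysed. 20 µg protein per lane was run on SDS-PAGE and transferred to PVDF. Membranes were probed 2 h at room temperature for cleaved caspase-9, caspase-3, cleaved PARP, Bcl-2, Mcl-1 or Bax, with peroxidase secondary antibody and ECL. β-Actin reprobe served as loading control.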

Jurkat = assay: Cell cycle arrest in human Jurkat cells assessed as accumulation at G2/M phase at 10 to 25 uM after 24 hrs by flow cytometry; type: functional, cell-based
Outline: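 5×10^5 HeLa or Jurkat cells exposed to graded compound concentrations for 24 h. Cells were fixed in ice-cold 70% ethanol, lysed with RNase A/0.1% Triton X-100 buffer and stained with propidium iodide. DNA content was read by flow cytometry. Phase percentages are mean ± SEM of three independent experiments.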

HeLa [2] = assay: Effect on PCM1 protein in human HeLa cells assessed as accumulation of pericentriolar material at 25 uM after 24 hrs by immunofluorescence microscopy; type: functional, cell-based
Outline: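 After 24 h at 25 µM, HeLa cells were stained with anti-PCM1 and Alexa-conjugated secondary antibody, with phalloidin-tetramethylrhodamine B for actin and DAPI for nuclei. Cells were imaged by confocal microscopy at 60×.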

CA46 [3] = assay: Cell cycle arrest in human CA46 cells assessed as accumulation at G2/M phase at 5 times IC50 by flow cytometry; type: functional
[4] = Antiproliferative activity against human RS4:11 cells assessed as reduction in cell viability after 72 hrs by MTT assay; type: functional, cell-based; details: RS4-11, 72 h
Outline: (§1)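 Cells kept in RPMI-1640 (Jurkat, SEM, RS4;11) or DMEM (A549, HeLa, IGROV-1, HT-29) with 10% FBS plus penicillin/streptomycin. 8×10^3 cells per well were left 18 h at 37 °C in 5% CO2. Medium was then replaced with fresh medium holding graded compound concentrations from 10 mM DMSO stocks. Cells were incubated 72 h and viability read by MTT. IC50 is the mean ± SEM from dose–response curves of at least three independent experiments.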

HeLa [5] = assay: Upregulation of aurora kinase A protein level in human HeLa cells at 25 uM after 24 hrs by Western blot analysis; type: functional, cell-based
HeLa [6] = assay: Upregulation of cyclin B protein level in human HeLa cells at 25 uM after 24 hrs by Western blot analysis; type: functional, cell-based
HT-29 = assay: Antiproliferative activity against human HT-29 cells assessed as reduction in cell viability after 72 hrs by MTT assay; type: functional, cell-based; details: HT-29, 72 h; outline: as §1
HeLa [7] = assay: Induction of apoptosis in human HeLa cells assessed as mitochondrial membrane depolarization after 24 to 48 hrs using JC-1 staining-based fluorescence assay; type: functional, cell-based
Outline: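 Mitochondrial membrane potential was read with the JC-1 dye in HeLa cells after 24 or 48 h at graded concentrations. Data are mean ± SEM of three independent experiments.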

CA46 [8] = assay: Antiproliferative activity against human CA46 cells assessed as reduction in cell viability after 72 hrs by MTT assay; type: functional, cell-based; details: CA46, 72 h
PBL [9] = assay: Cytotoxicity against resting human PBLs assessed as reduction in cell growth; type: cell-based
Outline: (§2)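 Peripheral blood lymphocytes from healthy donors, tested either resting (no PHA) or PHA-stimulated. Value is the concentration reducing cell growth by 50%, mean ± SEM of three separate experiments.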

HeLa [10] = assay: Disruption of microtubule network in human HeLa cells assessed as induction of spherical morphology at 25 uM after 24 hrs by immunofluorescence microscopy; type: cell-based
Outline: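 HeLa cells exposed 24 h at 25 µM, fixed in cold 4% formaldehyde for 15 min, and stained with anti-β-tubulin plus Alexa-conjugated secondary antibody, with DAPI counterstain. Cells were imaged by confocal microscopy.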

PBL [11] = assay: Cytotoxicity against PHA-stimulated human PBLs assessed as reduction in cell growth; type: cell-based; outline: as §2
HeLa [12] = assay: Induction of DNA damage in human HeLa cells assessed as increase in phosphorylated form of histone gamma-H2A.X level at 25 uM after 24 hrs by Western blot analysis; type: functional, cell-based
Outline: (§3)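 HeLa cells treated 24 or 48 h at 25 µM, then washed in PBS and lysed 30 min on ice. 20 µg protein per lane was resolved on 7.5–15% SDS-PAGE and blotted to PVDF. Blots were probed for cyclin B, p-cdc2 Tyr15, cdc25C and γH2A.X, with β-actin reprobe as loading control and ECL detection.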

LoVo = assay: Antiproliferative activity against human LoVo cells assessed as reduction in cell viability after 72 hrs by MTT assay; type: functional, cell-based
Tubulin [13] = target: T1, Tubulin (Bos taurus, UniProt Q6B856+Q862L2+Q862F3); assay: Inhibition of bovine brain tubulin assessed as extent of assembly preincubated for 15 mins by turbidimetry
Outline: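 Bovine brain tubulin at 10 µM (1.0 mg/mL) in 0.8 M monosodium glutamate pH 6.6 with 4% DMSO and varying compound was preincubated 15 min at 30 °C, then chilled. GTP was added to 0.4 mM final and the temperature jumped from 0 to 30 °C. Turbidity was followed at 350 nm, scoring either maximum rate or extent of assembly at 20 min.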

CA46 [14] = assay: Cell cycle arrest in human CA46 cells assessed as reduction in mitotic index by Giemsa staining method relative to control; type: functional; design: scale not given: the % may be the effect or the level left
Outline: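 CA46 Burkitt lymphoma cells grown in RPMI 1640 with 17% FBS and 2 mM L-glutamine at 37 °C, 5% CO2, treated 16 h. Cells were swollen 10 min in half-strength PBS, fixed in 0.5% acetic acid–1.5% ethanol, then spread from 25% acetic acid/75% ethanol. Slides were Giemsa-stained. Mitotic cells were those with condensed chromosomes and no nuclear membrane, with ≥200 cells counted per condition.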

HeLa [15] = assay: Downregulation of cdc25c protein level in human HeLa cells at 25 uM after 24 hrs by Western blot analysis; type: functional, cell-based; details: in the assay text read “after 48 hrs” for “after 24 hrs”; outline: as §3
HeLa [16] = assay: Upregulation of cdc25c protein level in human HeLa cells at 25 uM after 24 hrs by Western blot analysis; type: functional, cell-based
HeLa [17] = assay: Downregulation of cyclin B protein level in human HeLa cells at 25 uM after 48 hrs by Western blot analysis; type: functional, cell-based; outline: as §3
Tubulin [18] = target: T1, Tubulin; assay: Displacement of [3H]colchicine from bovine brain tubulin assessed as rate of assembly after 10 mins by liquid scintillation counting
HeLa [19] = assay: Induction of DNA damage in human HeLa cells assessed as increase in phosphorylated form of histone gamma-H2A.X level at 25 uM after 48 hrs by Western blot analysis; type: functional, cell-based; outline: as §3

pIC50 (HT-29)	pIC50 (LoVo)	IC50 (Tubulin [13]) [µM]	SMILES	Activity (HeLa [1])	Activity (Jurkat)	Activity (HeLa [2])	pIC50 [4]	Activity (HeLa [5])	Activity (HeLa [6])	Activity (HeLa [7])	pIC50 (PBL [9])	Activity (HeLa [10]) [%]	pIC50 (PBL [11])	Activity (HeLa [12])	Activity (HeLa [15])	further results
4.47	4.18	> 400	COc1ccc2c(c1OC)C(=O)O[C@@H]2[C@H]1c2c(c(C)c3c(c2OC)OCO3)CCN1C	Active	Active	Active	4.80	Active	Active	Dose-dependent effect	< 3.70	70	< 3.70	Active	–	Activity (CA46 [3]): >80%; pIC50 (CA46 [8]): 4.74; Activity (CA46 [14]): 38%
4.60	4.38	120	COc1ccc2c(c1OC)C(=O)O[C@@H]2[C@H]1c2c(c(-c3ccc(C)cc3)c3c(c2OC)OCO3)CCN1C	inactive	Active	–	4.79	Active	Active	Dose-dependent effect	< 3.70	–	< 3.70	Active	Active	Activity (HeLa [16]): Active; Activity (HeLa [17]): Active
4.73	4.37	> 400	COc1ccc2c(c1OC)C(=O)O[C@@H]2[C@H]1c2c(c(Br)c3c(c2OC)OCO3)CCN1C	Active	–	Active	5.85	–	–	Dose-dependent effect	< 3.70	70	4.04	–	Active	IC50 (Tubulin [18]): > 400 µM; Activity (HeLa [19]): Active
